Assay results reported in ChEMBL document CHEMBL1129435, “Acyclic nucleotide analogs derived from 8-azapurines: synthesis and antiviral activity” (J Med Chem, 1996).
In brackets after ≈: the same amount, converted by molar mass.

Columns and labels:
Human alphaherpesvirus 3 [1] = experiment: Antiviral activity in TK+ varicella zoster virus (VZV) 07/1 strain in HEL cell culture; format: functional, organism-based; conditions: Human alphaherpesvirus 3, HEL
Human betaherpesvirus 5 = experiment: Antiviral activity against cytomegalovirus (CMV) AD169 strain in HEL cell culture; format: functional, organism-based; conditions: Human betaherpesvirus 5, HEL
Method in brief: (§1)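 Confluent cell monolayers in microtiter trays were inoculated with 100 CCID50 of virus. After 1 h adsorption the residual virus was removed. Cells were then incubated with serial compound concentrations (400, 200, 100, ... µg/mL). Cytopathicity was scored once it was complete in untreated infected controls. The value is the 50% inhibitory concentration, or the concentration reducing plaque formation by 50%, in µg/mL.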

[2] = system: Moloney murine sarcoma virus; experiment: Compound was tested for anti-retroviral activity against moloney murine sarcoma virus (MSV) in murine C3H/3T3 embryo fibroblast cell culture; format: functional, organism-based
Method in brief: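 C3H/3T3 fibroblasts were seeded at 5 × 10⁵ cells/mL. After 24 h they were infected with 80 focus-forming units of MSV for 90-120 min at 37 °C; the virus came from tumours induced by intramuscular inoculation of 3-day-old NMRI mice. The medium was then replaced with fresh medium containing various compound concentrations. Transformation was scored microscopically after 6 days.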

[3] = Antiviral activity against herpes simplex virus-1 KOS in E6SM cell culture; format: functional, cell-based; conditions: Human alphaherpesvirus 1, E6SM; method in brief: as §1
[4] = Antiviral activity against thymidine kinase deficient herpes simplex virus-1 HSV-1 TK- VMW-1837 strain in E6SM cell culture; format: functional, cell-based; conditions: Human alphaherpesvirus 1, E6SM; method in brief: as §1
[5] = system: Human immunodeficiency virus 2; experiment: Inhibition of human immunodeficiency virus-2 (HIV-2) induced cytopathicity in CEM cells; format: functional, organism-based; conditions: Human immunodeficiency virus 2, CCRF-CEM
Human alphaherpesvirus 1 = experiment: Antiviral activity against thymidine kinase deficient herpes simplex virus-1 HSV-1 TK- B2006 strain in E6SM cell culture; format: functional, organism-based; conditions: Human alphaherpesvirus 1, E6SM; method in brief: as §1
[6] = system: Human immunodeficiency virus 1; experiment: Inhibition of human immunodeficiency virus-1 (HIV-1) induced cytopathicity in CEM cells; format: functional, organism-based; conditions: Human immunodeficiency virus 1, CCRF-CEM
Method in brief: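 CEM cells (~3 × 10⁵ cells/mL) were infected with HIV-1(IIIB) at 100 CCID50 per µL. Infected cells were plated with compound dilutions and incubated 4 days at 37 °C. Giant cell formation was then examined microscopically.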

[7] = system: Human immunodeficiency virus 1; experiment: Inhibition of human immunodeficiency virus-1 (HIV-1) induced cytopathicity in human MT-4 cells; format: functional, organism-based; conditions: Human immunodeficiency virus 1, MT4
Method in brief: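 MT-4 cells (~4 × 10⁵ cells/mL) were infected with HIV-1(IIIB) at 100 CCID50 per µL. Infected cells were seeded into wells containing compound dilutions and incubated 5 days at 37 °C. Viable cells were then counted by trypan blue exclusion in a blood cell counting chamber.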

Human alphaherpesvirus 3 [8] = experiment: Antiviral activity in TK+ varicella zoster virus (VZV) YS strain in HEL cell culture; format: functional, organism-based; conditions: Human alphaherpesvirus 3, HEL
Human alphaherpesvirus 2 = experiment: Antiviral activity in herpes simple virus-2 (HSV-2) Lyons strain in E6SM cell culture; format: functional, organism-based; conditions: Human alphaherpesvirus 2, E6SM; method in brief: as §1
Cytomegalovirus = experiment: Antiviral activity against cytomegalovirus (CMV) Davis strain in HEL cell culture; format: functional, organism-based; conditions: Human betaherpesvirus 5, HEL; method in brief: as §1
Human alphaherpesvirus 3 [9] = experiment: Antiviral activity in TK+ varicella zoster virus (VZV) OKA strain in HEL cell culture; format: functional, organism-based; conditions: Human alphaherpesvirus 3, HEL
Vaccinia virus = experiment: Antiviral activity against vaccinia virus (VV) in E6SM cell culture; format: functional, organism-based; conditions: Orthopoxvirus vaccinia

SMILES | IC50 (Human alphaherpesvirus 3 [1]) [µg/mL] | IC50 (Human betaherpesvirus 5) [µg/mL] | IC50 [2] [µg/mL] | IC50 [3] [µg/mL] | IC50 [4] [µg/mL] | IC50 [5] [µg/mL] | IC50 (Human alphaherpesvirus 1) [µg/mL] | IC50 [6] [µg/mL] | IC50 [7] [µg/mL] | IC50 (Human alphaherpesvirus 3 [8]) [µg/mL] | IC50 (Human alphaherpesvirus 2) [µg/mL] | IC50 (Cytomegalovirus) [µg/mL] | IC50 (Human alphaherpesvirus 3 [9]) [µg/mL] | IC50 (Vaccinia virus) [µg/mL]
C[C@H](Cn1nnc2c(O)nc(N)nc21)OCP(=O)(O)O | 20 (≈ 65.7 µM) | 50 (≈ 164 µM) | 0.43 (≈ 1.41 µM) | 20 (≈ 65.7 µM) | 20 (≈ 65.7 µM) | 2 (≈ 6.57 µM) | > 100 | 2 (≈ 6.57 µM) | 2.42 (≈ 7.96 µM) | 28 (≈ 92 µM) | 20 (≈ 65.7 µM) | 35 (≈ 115 µM) | 40 (≈ 131 µM) | > 100
Nc1nc(N)c2nnn(C[C@@H](CO)OCP(=O)(O)O)c2n1 | 6 (≈ 18.8 µM) | 100 (≈ 313 µM) | 1 (≈ 3.13 µM) | 20 (≈ 62.7 µM) | 40 (≈ 125 µM) | > 100 | 20 (≈ 62.7 µM) | > 100 | > 100 | 6 (≈ 18.8 µM) | 40 (≈ 125 µM) | 100 (≈ 313 µM) | 9 (≈ 28.2 µM) | 20 (≈ 62.7 µM)
Nc1nc(N)c2nnn(C[C@@H](CF)OCP(=O)(O)O)c2n1 | > 50 | > 50 | 14.9 (≈ 46.4 µM) | > 400 | > 400 | 50 (≈ 156 µM) | > 400 | 50 (≈ 156 µM) |  | > 50 |  | > 50 | > 50 | > 400
Nc1ncnc2nn(C[C@H](O)CO)nc12 |  | > 100 | > 100 | > 200 |  | > 100 |  | > 100 |  |  |  |  | > 40 | 
Nc1nc(O)c2nn(CCOCP(=O)(O)O)nc2n1 | > 40 | > 100 | > 40 | > 400 | > 300 | > 100 | > 400 | > 100 | > 100 | 40 (≈ 138 µM) | > 300 | > 40 | 40 (≈ 138 µM) | 150 (≈ 517 µM)
Nc1nc(N)c2nn(C[C@@H](CF)OCP(=O)(O)O)nc2n1 | > 50 | > 50 | > 200 | > 400 | > 400 | > 100 | > 400 | > 100 |  | > 50 |  | > 50 | > 50 | > 400
Nc1ncnc2nn(CCOCP(=O)(O)O)nc12 | > 100 | > 100 | > 100 | > 400 | > 400 |  | > 400 |  | > 100 | > 100 | > 400 | > 100 | > 100 | > 400
Nc1ncnc2c1nnn2C[C@H](O)CO | > 40 | > 100 | > 100 | > 200 |  | > 100 |  | > 100 |  | > 40 |  |  | > 40 | 
C[C@H](Cn1nc2ncnc(N)c2n1)OCP(=O)(O)O | 5 (≈ 17.3 µM) | > 40 | 2.9 (≈ 10.1 µM) | 150 (≈ 520 µM) | 100 (≈ 347 µM) | > 100 | 150 (≈ 520 µM) | > 100 | > 100 | 5 (≈ 17.3 µM) | 100 (≈ 347 µM) | > 40 | 10 (≈ 34.7 µM) | > 400
C[C@H](Cn1nc2nc(N)nc(N)c2n1)OCP(=O)(O)O | > 50 | > 50 | 28.4 (≈ 93.7 µM) | > 100 | > 200 | > 100 | 200 (≈ 660 µM) | > 100 | > 100 | > 50 | > 200 | > 50 | > 50 | > 100
C[C@H](Cn1nc2nc(N)nc(O)c2n1)OCP(=O)(O)O |  | > 50 | > 40 | > 100 | > 400 | 20 (≈ 65.7 µM) | > 400 | 20 (≈ 65.7 µM) | 20 (≈ 65.7 µM) | > 20 | > 400 | > 50 | > 20 | > 400
Nc1nc(N)c2nnn(CCOCP(=O)(O)O)c2n1 | > 40 | > 40 | 0.75 (≈ 2.59 µM) | 70 (≈ 242 µM) | 150 (≈ 519 µM) |  | 150 (≈ 519 µM) |  | 45.8 (≈ 158 µM) | > 40 | 150 (≈ 519 µM) | > 40 | > 40 | > 400
C[C@H](Cn1nnc2c(N)nc(N)nc21)OCP(=O)(O)O | > 50 | > 50 | 1.58 (≈ 5.21 µM) | 300 (≈ 989 µM) | 300 (≈ 989 µM) | 40 (≈ 132 µM) | 300 (≈ 989 µM) | 30 (≈ 98.9 µM) | 44.4 (≈ 146 µM) | > 50 | 300 (≈ 989 µM) | > 50 | > 50 | > 400
Nc1ncnc2c1nnn2CCOCP(=O)(O)O | > 100 | > 100 | 12.1 (≈ 44.1 µM) | > 200 | > 200 |  | > 200 |  | > 100 | > 100 | > 200 | > 100 | > 100 | > 400
Nc1ncnc2c1nnn2C[C@@H](CF)OCP(=O)(O)O | > 40 | > 40 | > 200 | > 400 | > 400 | > 100 | > 400 | > 100 |  | > 40 | > 400 | > 40 | > 40 | > 400
Nc1nc(O)c2nnn(CCOCP(=O)(O)O)c2n1 | 0.1 (≈ 0.345 µM) | 2.3 (≈ 7.93 µM) | 0.32 (≈ 1.1 µM) | 2 (≈ 6.89 µM) | 2 (≈ 6.89 µM) | 2 (≈ 6.89 µM) | 7 (≈ 24.1 µM) | 2 (≈ 6.89 µM) | 2 (≈ 6.89 µM) | 0.04 (≈ 0.138 µM) | 2 (≈ 6.89 µM) | 2.3 (≈ 7.93 µM) | 0.4 (≈ 1.38 µM) | 0.7 (≈ 2.41 µM)
Nc1ncnc2nn(C[C@@H](CF)OCP(=O)(O)O)nc12 | > 10 | > 400 | 13.1 (≈ 42.8 µM) | > 40 |  |  | > 40 |  | 15 (≈ 49 µM) | > 10 |  | > 400 | > 10 | > 40
Nc1nc(N)c2nnn(C[C@H](O)CO)c2n1 | > 50 | > 50 | > 40 | > 100 |  | > 100 |  | > 100 |  | > 50 |  |  | > 50 | 
C[C@H](Cn1nnc2c(N)ncnc21)OCP(=O)(O)O | 5 (≈ 17.3 µM) | > 40 | 0.85 (≈ 2.95 µM) | 70 (≈ 243 µM) | 100 (≈ 347 µM) | 10 (≈ 34.7 µM) | 70 (≈ 243 µM) | 7 (≈ 24.3 µM) | 5.2 (≈ 18 µM) | 8 (≈ 27.8 µM) | 100 (≈ 347 µM) | > 40 | 8 (≈ 27.8 µM) | > 400
C[C@@H](Cn1nnc2c(O)nc(N)nc21)OCP(=O)(O)O | > 40 | > 40 | 27 (≈ 88.8 µM) | 300 (≈ 986 µM) | 300 (≈ 986 µM) | 85 (≈ 279 µM) | > 400 | 40 (≈ 131 µM) | 52.7 (≈ 173 µM) | 4 (≈ 13.1 µM) | 300 (≈ 986 µM) | > 40 | 10 (≈ 32.9 µM) | 300 (≈ 986 µM)
CC(C)OP(=O)(CO[C@H](CO)Cn1nc2ncnc(N)c2n1)OC(C)C |  | > 50 |  | > 400 | > 400 |  | > 400 |  |  | > 50 | > 400 | > 50 | > 50 | > 400
Nc1ncnc2nn(C[C@@H](CO)OCP(=O)(O)O)nc12 | > 100 | > 200 | > 100 | > 400 | > 400 |  | 150 (≈ 493 µM) |  | > 100 | > 100 | > 400 | > 200 | > 100 | > 400
Nc1nc2c(ncn2COCCO)c(=O)[nH]1 [ACYCLOVIR] |  | 13 (≈ 57.7 µM) |  | 0.015 (≈ 0.0666 µM) |  |  |  |  |  |  |  |  |  | 
Cc1cn([C@H]2C[C@H](N=[N+]=[N-])[C@@H](CO)O2)c(=O)[nH]c1=O [ZIDOVUDINE] |  |  | 0.02 (≈ 0.0748 µM) |  |  | 0.008 (≈ 0.0299 µM) |  | 0.005 (≈ 0.0187 µM) |  |  |  |  |  | 
